Assay results published in publication PMC4873422 (Molecular cancer therapeutics, 2016).

Columns and labels:
Type in all cases: cell-based, human
Pa03C cells = test: Monolayer proliferation assay; settings: tumor cells (Pa03C), 72 h
Summary of the method: (§1)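 Monolayers were grown in DMEM with 10% serum at 37 °C, 5% CO2. Seeding was Pa03C tumor cells 2,000–3,000/well, EGFP-expressing CAF19 fibroblasts 4,000/well, or tumor plus CAFs at a 2:1 ratio. Test compound was added 24 h after seeding, and viability was read 72 h later. Dose-response data are Avg+SE, n=3–4. The 50% value came from a linear-regression fit at 50% survival.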

CAF19 cells = test: Monolayer proliferation assay; settings: CAFs (CAF19), 72 h
Summary of the method: as §1

Pa03C + CAF19 co-culture = test: Monolayer proliferation assay; settings: 2:1 tumor:CAF co-culture, 72 h
Summary of the method: as §1

[1] = tested on: p-STAT3 (Y705) in Pa03C cells; test: Immunoblot of p-STAT3; settings: 10 μM, 4 hr pre-treatment, IL-6 25 ng/mL 15 min
Panc10.05 cells = test: Cell viability / proliferation screen; settings: 72 h, Avg ± SE, n=4–5
Summary of the method: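 Panc10.05 patient-derived PDAC cells (STR-verified) were grown in DMEM with 10% serum at 37 °C, 5% CO2. Monolayers were seeded at 2,000–3,000 cells/well, and test compound was added 24 h after seeding. MTS tetrazolium read-out was taken 72 h later. Data from 4–5 repeats were pooled, and ED50 was taken from a linear-regression fit where percent survival equalled 50%.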

Row | Structure (SMILES) | IC50 (Pa03C cells) | IC50 (CAF19 cells) | IC50 (Pa03C + CAF19 co-culture) | phosphorylation of STAT3 at Y705 [1] | ED50 (Panc10.05 cells)
1 | CN(CC(=O)N(Cc1ccc(C2CCCCC2)cc1)c1ccc(C(=O)O)c(O)c1)S(=O)(=O)c1c(F)c(F)c(F)c(F)c1F [BP-1-102] | 19.1 ± 0.9 µM | 15.2 ± 2.7 µM | 16.4 ± 0.6 µM | inhibited phosphorylation of STAT3 at Y705 | –
2 | CN(CC(=O)N(Cc1ccc(C2CCCCC2)cc1)c1ccc(C(=O)O)cc1)S(=O)(=O)c1c(F)c(F)c(F)c(F)c1F [SH-4-54] | 9.2 ± 1.7 µM | 7.6 ± 0.9 µM | 11.8 ± 1.1 µM | inhibited phosphorylation of STAT3 at Y705 | 8.7 ± 1.9 µM
